In brackets after ≈: the same amount, converted by molar mass.
Assays:
[1] = Intrinsic clearance in rat liver microsomes at 1 uM incubated upto 40 mins; assay type: ADME, Microsome; details: read-out: CLH
[2] = Stability of the compound at pH 7.4 by UHPLC-MS/MS analysis; assay type: physicochemical; details: buffer
[3] = Intrinsic clearance in human liver microsomes at 1 uM incubated upto 40 mins; assay type: ADME, Microsome; details: read-out: CLH
[4] = Solubility of compound; assay type: physicochemical
[5] = Volume of distribution at steady state in rat at 1 mg/kg,iv administered for 4 hrs; assay type: ADME, organism-based; details: in vivo, read-out: Vdss
[6] = Unbound brain-to-plasma concentration ratio in rat at 1 mg/kg,iv administered for 4 hrs; assay type: ADME, organism-based; details: brain and plasma (unbound), read-out: K(p,uu,brain)
[7] = Clearance in rat at 1 mg/kg,iv administered for 4 hrs; assay type: ADME, organism-based; details: in vivo
[8] = Half life in rat at 1 mg/kg,iv administered for 4 hrs; assay type: ADME, organism-based; details: in vivo
[9] = Dissociation constant, pKa of compound; assay type: physicochemical
[10] = Clearance in mouse at 1 mg/kg,iv administered for 4 hrs; assay type: ADME, organism-based; details: in vivo
[11] = Volume of distribution at steady state in mouse at 1 mg/kg,iv administered for 4 hrs; assay type: ADME, organism-based; details: in vivo, read-out: Vdss
[12] = Half life in mouse at 1 mg/kg,iv administered for 4 hrs; assay type: ADME, organism-based; details: in vivo
[13] = Drug concentration in rat brain at 80 mg/kg,ip administered for 24 hr by LC-MS/MS analysis; assay type: ADME, organism-based; details: in vivo
Outline: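 Post-natal day 10 rats given 80 mg/kg I.P.; groups sacrificed 0.5−24 h after dosing. Cortical samples from each hemisphere taken for brain drug concentration and tau phosphorylation.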

CN1CCC[C@@H](c2cn(-c3ccnc(N)n3)c3cc(C#CC(C)(C)O)ncc23)C1
CLint scaled at 1 µM [1]: < 11 mL/min/kg
Stability [2]: 99.3%
CLint scaled at 1 µM [3]: < 5 mL/min/kg

CC(C)(O)C#Cc1cc2c(cn1)c(C1CC1)cn2-c1ccnc(N)n1
CLint scaled at 1 µM [1]: 374 mL/min/kg
CLint scaled at 1 µM [3]: 10 mL/min/kg

CC(C)(O)C#Cc1cc2c(ccn2-c2ccnc(N)n2)c(N2CCOCC2)n1
CLint scaled at 1 µM [1]: 42 mL/min/kg
CLint scaled at 1 µM [3]: < 5 mL/min/kg

COc1nc(C#CC(C)(C)O)cc2c1ccn2-c1ccnc(N)n1
CLint scaled at 1 µM [1]: 62 mL/min/kg
CLint scaled at 1 µM [3]: 10 mL/min/kg

CC(C)(O)C#Cc1cc2c(cn1)c(C1CCOCC1)cn2-c1ccnc(N)n1
CLint scaled at 1 µM [1]: 38 mL/min/kg
CLint scaled at 1 µM [3]: 6 mL/min/kg

Cn1nc(-c2ccnc(N)n2)c2cc(C#CC(C)(C)O)ccc21
Stability [2]: 100%

CC[C@](C)(O)C#Cc1cc2c(cn1)cnn2-c1ccnc(N)n1
solubility [4]: 46 µg/mL (≈ 149 µM)
CLint scaled at 1 µM [1]: 36 mL/min/kg
Vd [5]: 2.48 L/kg
Stability [2]: 99.9%
CLint scaled at 1 µM [3]: < 5 mL/min/kg
Kp uu at 4 h [6]: 0.08
clearance [7]: 17 mL/min/kg
half-life [8]: 4.3 h

CC(C)(O)C#Cc1cc2c(ccn2-c2ccnc(N)n2)cc1F
CLint scaled at 1 µM [1]: 69 mL/min/kg
Stability [2]: 100%
CLint scaled at 1 µM [3]: 21 mL/min/kg

CC[C@](C)(O)C#Cc1cc2c(ccn2-c2ccnc(N)n2)cn1
solubility [4]: 44 µg/mL (≈ 143 µM)
CLint scaled at 1 µM [1]: 155 mL/min/kg
Vd [5]: 2.17 L/kg
Stability [2]: 99.7%
CLint scaled at 1 µM [3]: 11 mL/min/kg
Kp uu at 4 h [6]: 0.1
clearance [7]: 64 mL/min/kg
half-life [8]: 3.6 h

CC(C)(O)C#Cc1cc2c(cn1)cnn2-c1ccnc(N)n1
CLint scaled at 1 µM [1]: 27 mL/min/kg
pKa [9]: 4.9
CLint scaled at 1 µM [3]: < 5 mL/min/kg

CC(C)(O)C#Cc1cc2c(ccn2-c2ccnc(N)n2)cn1
CLint scaled at 1 µM [1]: 42 mL/min/kg
pKa [9]: 5.7
CLint scaled at 1 µM [3]: 19 mL/min/kg

CC(C)(O)C#Cc1cc2c(cn1)CCN2c1ccnc(N)n1
CLint scaled at 1 µM [1]: 24 mL/min/kg
pKa [9]: 7.4
Stability [2]: 82.7%
CLint scaled at 1 µM [3]: < 5 mL/min/kg

COc1cc2ccn(-c3ccnc(N)n3)c2cc1C#CC(C)(C)O
CLint scaled at 1 µM [1]: 56 mL/min/kg
CLint scaled at 1 µM [3]: 31 mL/min/kg

CC[C@](C)(O)C#Cc1cc2c(ccn2-c2cc(OC)nc(N)n2)cn1
solubility [4]: 45 µg/mL (≈ 133 µM)
CLint scaled at 1 µM [1]: 219 mL/min/kg
clearance [10]: 67 mL/min/kg
Vd [5]: 4.87 L/kg
Vd [11]: 0.474 L/kg
CLint scaled at 1 µM [3]: 16 mL/min/kg
Kp uu at 4 h [6]: 0.32
half-life [12]: 6 min
clearance [7]: 62 mL/min/kg
Drug uptake [13]: Not Active
half-life [8]: 3.6 h

Source: ChEMBL document CHEMBL5236545, “Discovery of Potent and Brain-Penetrant Tau Tubulin Kinase 1 (TTBK1) Inhibitors that Lower Tau Phosphorylation In Vivo” (J Med Chem, 2021)
